Results as given in ChEMBL document CHEMBL4477185, “Anacardic Acids from Knema hookeriana as Modulators of Bcl-xL/Bak and Mcl-1/Bid Interactions” (J Nat Prod, 2016).
The source made the active and inactive calls. The rule behind the calls is not given here.

Legend:
[1] = biological target: Induced myeloid leukemia cell differentiation protein Mcl-1/BH3-interacting domain death agonist (Homo sapiens, UniProt Q07820); experiment: Inhibition of His-tagged Mcl-1/5-carboxyfluorescein-Bid (unknown origin) after 1 hr by fluorescence polarization assay; assay type: protein assay
Induced myeloid leukemia cell differentiation protein Mcl-1/BH3-interacting domain death agonist, sequence (Q07820 whole entry, one chain of several, the tested form may be a part): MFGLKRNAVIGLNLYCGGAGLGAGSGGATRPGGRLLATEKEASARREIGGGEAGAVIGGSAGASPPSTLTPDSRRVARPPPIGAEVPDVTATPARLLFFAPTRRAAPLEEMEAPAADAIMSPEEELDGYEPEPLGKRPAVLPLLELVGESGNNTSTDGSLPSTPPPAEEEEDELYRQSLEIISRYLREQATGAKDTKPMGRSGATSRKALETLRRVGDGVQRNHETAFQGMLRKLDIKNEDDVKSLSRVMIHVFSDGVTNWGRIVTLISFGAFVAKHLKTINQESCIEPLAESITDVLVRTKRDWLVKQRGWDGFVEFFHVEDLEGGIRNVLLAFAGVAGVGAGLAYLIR
Procedure, shortened: (§1)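 Fluorescence polarization competition: a small molecule competes with a fluorescent-tagged BH3 peptide (Bak for Bcl-xL, Bid for Mcl-1) for binding to the anti-apoptotic protein. Run in triplicate.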

Bcl-xL/BAK = Bcl-xL/BAK (Homo sapiens, UniProt Q07817); experiment: Inhibition of His-tagged Bcl-xL/5-carboxyfluorescein-Bak (unknown origin) after 1 hr by fluorescence polarization assay; assay type: protein assay; procedure, shortened: as §1
Bcl-xL/BAK, sequence (Q07817 whole entry): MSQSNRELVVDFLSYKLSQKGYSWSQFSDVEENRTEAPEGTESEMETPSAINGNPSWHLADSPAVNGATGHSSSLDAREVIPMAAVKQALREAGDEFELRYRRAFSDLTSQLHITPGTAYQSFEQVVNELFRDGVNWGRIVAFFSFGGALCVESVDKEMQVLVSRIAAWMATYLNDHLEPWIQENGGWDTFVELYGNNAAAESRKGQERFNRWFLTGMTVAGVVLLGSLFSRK
Bcl-xL/BAK, sequence (Q16611 whole entry, further chain): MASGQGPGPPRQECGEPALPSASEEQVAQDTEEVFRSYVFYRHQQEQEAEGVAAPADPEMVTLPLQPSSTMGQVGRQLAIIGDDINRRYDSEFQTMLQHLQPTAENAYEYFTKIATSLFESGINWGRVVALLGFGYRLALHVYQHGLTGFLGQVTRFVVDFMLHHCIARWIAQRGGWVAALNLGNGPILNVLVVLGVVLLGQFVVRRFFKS

HCT-116 = experiment: Cytotoxicity against human HCT116 cells assessed as decrease in cell viability after 72 hrs by resazurin dye based fluorescence assay; assay type: functional
[2] = biological target: T1, BH3-interacting domain death agonist (Homo sapiens) (UniProt P55957); experiment: Binding affinity to Bid (unknown origin) assessed as induction of chemical shift perturbations by NMR titration method
T1 sequence (whole entry): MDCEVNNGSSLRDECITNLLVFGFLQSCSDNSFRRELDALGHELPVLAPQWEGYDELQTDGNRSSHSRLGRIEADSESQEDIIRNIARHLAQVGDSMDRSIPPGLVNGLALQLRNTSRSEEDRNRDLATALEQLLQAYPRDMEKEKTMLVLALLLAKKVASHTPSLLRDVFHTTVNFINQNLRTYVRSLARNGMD

[3] = biological target: T1, BH3-interacting domain death agonist (Homo sapiens); experiment: Binding affinity to Bid (unknown origin) at 2 equivalent assessed as interaction at Asp16/Ser17/Met18/Asp19 and Arg20 residues by 2D 1H-1H TOCSY analysis
[4] = biological target: T1, BH3-interacting domain death agonist (Homo sapiens); experiment: Binding affinity to Bid (unknown origin) assessed as micelles formation at 0.25 to 5 equivalent by 1H NMR spectra analysis
[5] = biological target: Bcl-2-like protein 1 (Homo sapiens) (UniProt Q07817); experiment: Binding affinity to Bcl-XL (unknown origin) assessed as effect on protein HN resonances at 1.5 equivalent by HSQC 1H-15N NMR spectroscopy
Bcl-2-like protein 1 (Homo sapiens), sequence (Q07817 whole entry): as the sequence (Q07817 whole entry) above
Procedure, shortened: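 Ligand titration into Bcl-xL, followed by 1H-15N HSQC spectra recorded on an 800 MHz spectrometer with a 5 mm z-gradient TCI cryoprobe.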

[6] = biological target: Induced myeloid leukemia cell differentiation protein Mcl-1 (Homo sapiens) (UniProt Q07820); experiment: Binding affinity to Mcl-1 (unknown origin) assessed as effect on protein HN resonances at 1.5 equivalent by HSQC 1H-15N NMR spectroscopy
Induced myeloid leukemia cell differentiation protein Mcl-1 (Homo sapiens), sequence (Q07820 whole entry): as the sequence (Q07820 whole entry, one chain of several, the tested form may be a part) above

## CCCC/C=C\CCCCCc1cccc(O)c1C(=O)O
[1]
  Ki: 5.8 µM
Bcl-xL/BAK
  Ki: 3.2 µM
HCT-116
  Activity: inactive

## CCCCCCCCCc1cccc(O)c1C(=O)O
[1]
  Ki: 17.7 µM
Bcl-xL/BAK
  Ki: > 23 µM
HCT-116
  Activity: inactive

## CCCCCCCCCCCCCc1cccc(O)c1C(=O)O [GINKGOLIC ACID 13:0]
[1]
  Ki: 0.2 µM
Bcl-xL/BAK
  Ki: 0.2 µM
[2]
  Activity: Active
HCT-116
  Activity: inactive
[3]
  Activity: Active
[4]
  Activity: Dose-dependent effect
[5]
  Activity: inactive
[6]
  Activity: inactive

## CCCC/C=C\CCCCCCCc1cccc(O)c1
[1]
  Ki: > 33 µM
Bcl-xL/BAK
  Ki: > 23 µM

## CCCC/C=C\CCCCCCCc1cc(O)cc(O)c1C(C)=O
[1]
  Ki: > 33 µM
Bcl-xL/BAK
  Ki: > 23 µM

## CC(C)=CCC[C@@H](C)[C@H]1C=C[C@@]2(C(=O)O)[C@H](CC(C)=C[C@@H]2/C=C(\C)C2CCC(C(=O)O)CC2)C1 (some centres undefined) [MEIOGYNIN A]
Bcl-xL/BAK
  Ki: 2.6 µM

## O=C(O)c1c(O)cccc1CCCCCCCCc1ccccc1
[1]
  Ki: 3.7 µM
Bcl-xL/BAK
  Ki: 16.3 µM
HCT-116
  Activity: inactive

## CCCCCCCCCCCc1cccc(O)c1C(=O)O
[1]
  Ki: 0.7 µM
Bcl-xL/BAK
  Ki: 1.2 µM
HCT-116
  Activity: inactive

## CCCC/C=C\CCCCCc1cc(O)cc(O)c1C(C)=O
[1]
  Ki: > 33 µM
Bcl-xL/BAK
  Ki: > 23 µM

## CCCCCCCCCCCCCc1cccc(O)c1
[1]
  Ki: > 33 µM
Bcl-xL/BAK
  Ki: > 23 µM

## CCCCCCCCCCCc1cc(O)cc(O)c1C(C)=O
[1]
  Ki: > 33 µM
Bcl-xL/BAK
  Ki: > 23 µM

## CCCC/C=C\CCCCCCCc1cccc(O)c1C(=O)O
[1]
  Ki: 0.2 µM
Bcl-xL/BAK
  Ki: 0.3 µM
HCT-116
  Activity: inactive
